Our source for the MNTC and MIC values is ChEMBL document CHEMBL2390844, “Evaluation of bioactivities of chlorokojic acid derivatives against dermatophytes couplet with cytotoxicity” (Bioorg Med Chem Lett, 2013).

Data set [1] in a line: Cytotoxicity against human HeLa cells. Conditions: read-out: MNCC. Type of data set: cell-based. In short, it runs like this: (§1)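 Maximum non-toxic concentration (MNTC) determined in HeLa and MRC-5 cells by a previously described method, based on cellular morphological alteration.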
A short description of data set [2]: Cytotoxicity against human MRC5 cells. Type of data set: cell-based. The settings on record: read-out: MNCC. The procedure, abridged:
as §1

Data set [3] concerns Epidermophyton floccosum. The data set can be described thus: Antidermatophytic activity against Epidermophyton floccosum isolate after 7 days by broth microdilution method. Type of data set: functional. Conditions: 168 h. The procedure, abridged:
(§2)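 Broth microdilution per CLSI in RPMI 1640 with L-glutamine, no bicarbonate, buffered to pH 7.0 with 0.165 M MOPS, filter-sterilized. Test dilution series 128-0.0625 μg mL⁻¹; sterility and growth (inoculum) controls on each plate. Wells inoculated, incubated 28°C for 7 days, read visually with an inverted mirror; MIC recorded. Triplicate.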
On the technique in general: Broth dilution looks for growth in wells or tubes with falling amounts of substance.

In data set [4] the test system is Epidermophyton floccosum. Nature of the data set: Antidermatophytic activity against Epidermophyton floccosum RSKK 3027 after 7 days by broth microdilution method. The settings on record: RSKK 3027, 168 h. Type of data set: functional. In short, it runs like this: as §2
For data set [5], the system named is Nannizzia gypsea. The data set can be described thus: Antidermatophytic activity against Microsporum gypseum isolate after 7 days by broth microdilution method. Conditions: 168 h. Type of data set: functional. In short, it runs like this: as §2
The test system of data set [6] is Nannizzia gypsea. Nature of the data set: Antidermatophytic activity against Microsporum gypseum NCPF 580 after 7 days by broth microdilution method. It counts as functional. The settings on record: NCPF 580, 168 h. In short, it runs like this: as §2
Data set [7] can be described thus: Antidermatophytic activity against Trichophyton mentagrophytes var. erinacei isolate after 7 days by broth microdilution method. The settings on record: Arthroderma benhamiae. Type of data set: functional. In short, it runs like this:
as §2

The nature of data set [8]: Antidermatophytic activity against Trichophyton mentagrophytes var. erinacei NCPF 375 after 7 days by broth microdilution method. Type of data set: functional. The settings on record: Arthroderma benhamiae. In short, it runs like this:
as §2

Converted amounts (≈) assume the structure as drawn.

By MIC is commonly meant the lowest concentration found to suppress growth. A high value points to weaker potency. With `Cc1ccccc1N1CCN(Cc2oc(CCl)cc(=O)c2O)CC1`, the MNTC in data set [1] and in data set [2] was at least 128 µg/mL each time. Moreover, the MIC was found to be 32 µg/mL (≈ 91.7 µM) in data set [3]; 16 µg/mL (≈ 45.9 µM) in data set [4]; 32 µg/mL (≈ 91.7 µM) in data set [5]; 16 µg/mL (≈ 45.9 µM) in data set [6]; 16 µg/mL (≈ 45.9 µM) in data set [7]; 8 µg/mL (≈ 22.9 µM) in data set [8].
On to `Cc1ccccc1CN1CCN(Cc2oc(CCl)cc(=O)c2O)CC1`, for which the MNTC in data set [1] and in data set [2] was at least 512 µg/mL in each case. The minimal inhibitory concentration (MIC) in data set [3] came out at 32 µg/mL (≈ 88.2 µM); in data set [4], 16 µg/mL (≈ 44.1 µM); in data set [5], 32 µg/mL (≈ 88.2 µM); in data set [6], 16 µg/mL (≈ 44.1 µM); in data set [7], 32 µg/mL (≈ 88.2 µM); in data set [8], 16 µg/mL (≈ 44.1 µM).
